Experimental findings from ChEMBL document CHEMBL1275272, “Synthesis, characterization and antimicrobial activity of some disubstituted 1,3,4-oxadiazoles carrying 2-(aryloxymethyl)phenyl moiety” (2010) are described below.

What is called MIC is the lowest concentration that inhibits growth of the organism. A higher MIC goes with a need for much substance.

≈ marks a conversion by molar mass, not a printed value.

What all share (type): functional
One test relates to Staphylococcus aureus. Description: Antibacterial activity against Staphylococcus aureus after 16 to 18 hrs by serial dilution method. Particulars: for MIC: Staphylococcus aureus. The method in brief: (§1)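 The test compound was dissolved in DMF and serially diluted. A standard drop of the prepared microbial culture was added to each dilution, and tubes were incubated at 37 °C for 16–18 h. MIC was taken as the highest dilution that stayed clear with no visible turbidity.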

The test system of a further test is Escherichia coli. Description: Antibacterial activity against Escherichia coli after 16 to 18 hrs by serial dilution method. Particulars: for MIC: Escherichia coli. In short, it runs like this:
as §1

The test system of the next test is Pseudomonas aeruginosa. Description: Antibacterial activity against Pseudomonas aeruginosa after 16 to 18 hrs by serial dilution method. The following applies: for MIC: Pseudomonas aeruginosa. The method in brief:
as §1

The subject of another test is Klebsiella pneumoniae. The test is described as follows: Antibacterial activity against Klebsiella pneumoniae after 16 to 18 hrs by serial dilution method. Particulars: for MIC: Klebsiella pneumoniae.
A further test deals with Talaromyces marneffei. Description: Antifungal activity against Penicillium marneffei after 16 to 18 hrs by serial dilution method. Particulars: for MIC: Talaromyces marneffei. In short, it runs like this: as §1
Test [1] has as its system Trichophyton mentagrophytes. Description: Antifungal activity against Trichophyton mentagrophytes after 16 to 18 hrs by serial dilution method. The following applies: for MIC: Trichophyton mentagrophytes.
For another test, the system named is Aspergillus flavus. Description: Antifungal activity against Aspergillus flavus after 16 to 18 hrs by serial dilution method. The following applies: for MIC: Aspergillus flavus. In short, it runs like this:
as §1

For a further test, the system named is Aspergillus fumigatus. Description: Antifungal activity against Aspergillus fumigatus after 16 to 18 hrs by serial dilution method. The following applies: for MIC: Aspergillus fumigatus.

`Cc1cccc(OCc2ccccc2-c2nnc(-c3ccc(Cl)cc3)o2)c1`: the “inhibition zone (IZ)” value (with Staphylococcus aureus; in the test with Escherichia coli; in the test on Pseudomonas aeruginosa; with Klebsiella pneumoniae; in the test on Talaromyces marneffei; in test [1]) was less than 10 mm in each case. For the same compound, the “inhibition zone (IZ)” value in the test on Aspergillus flavus and in the test with Aspergillus fumigatus was less than 10 mm throughout. In addition, the MIC (with Staphylococcus aureus; in the test with Escherichia coli; in the test with Pseudomonas aeruginosa; with Klebsiella pneumoniae; with Talaromyces marneffei; in test [1]) was 25 µg/mL (≈ 66.3 µM) throughout. Also, the MIC in the test with Aspergillus flavus and in the test on Aspergillus fumigatus was 25 µg/mL (≈ 66.3 µM) each time.

Regarding `Cc1ccc(OCc2ccccc2-c2nnc(-c3ccc(Cl)cc3)o2)cc1`, the “inhibition zone (IZ)” value (in the test on Staphylococcus aureus; in the test on Escherichia coli; with Pseudomonas aeruginosa; in the test with Klebsiella pneumoniae; in the test on Talaromyces marneffei; in test [1]) was less than 10 mm throughout. Further, the “inhibition zone (IZ)” value in the test with Aspergillus flavus and with Aspergillus fumigatus was less than 10 mm each time. Further, the MIC (against Staphylococcus aureus; against Escherichia coli; with Pseudomonas aeruginosa; in the test with Klebsiella pneumoniae; against Talaromyces marneffei; in test [1]) was 25 µg/mL (≈ 66.3 µM) in each case. For the same compound, the MIC with Aspergillus flavus and in the test with Aspergillus fumigatus was 25 µg/mL (≈ 66.3 µM) throughout.

For the compound `Clc1ccc(OCc2ccccc2-c2nnc(-c3ccc(Cl)cc3)o2)cc1`, the “inhibition zone (IZ)” value (with Staphylococcus aureus; in the test with Escherichia coli; in the test with Pseudomonas aeruginosa; in the test on Klebsiella pneumoniae; with Talaromyces marneffei; in test [1]) was less than 10 mm in each case. Also, the “inhibition zone (IZ)” value in the test with Aspergillus flavus and in the test on Aspergillus fumigatus was less than 10 mm each time. The MIC (against Staphylococcus aureus; in the test with Escherichia coli; in the test with Pseudomonas aeruginosa; in the test with Klebsiella pneumoniae; against Talaromyces marneffei; in test [1]) was 25 µg/mL (≈ 62.9 µM) each time. Also, the MIC in the test with Aspergillus flavus and against Aspergillus fumigatus was 25 µg/mL (≈ 62.9 µM) in each case.

With `Cc1ccccc1OCc1ccccc1-c1nnc(-c2cccc3ncccc23)o1`, the “inhibition zone (IZ)” value (in the test with Staphylococcus aureus; with Escherichia coli; in the test on Pseudomonas aeruginosa; with Klebsiella pneumoniae; with Talaromyces marneffei; in test [1]) was less than 10 mm each time. Further, the “inhibition zone (IZ)” value with Aspergillus flavus and in the test with Aspergillus fumigatus was less than 10 mm in each case. For the same compound, the MIC (in the test on Staphylococcus aureus; against Escherichia coli; against Pseudomonas aeruginosa; in the test with Klebsiella pneumoniae; in the test on Talaromyces marneffei; in test [1]) was 25 µg/mL (≈ 63.5 µM) each time. The MIC against Aspergillus flavus and in the test on Aspergillus fumigatus was 25 µg/mL (≈ 63.5 µM) throughout.

Consider `Cc1cccc(OCc2ccccc2-c2nnc(-c3cccc4ncccc34)o2)c1`, for which the “inhibition zone (IZ)” value (with Staphylococcus aureus; in the test with Escherichia coli; in the test with Pseudomonas aeruginosa; with Klebsiella pneumoniae; with Talaromyces marneffei; in test [1]) was less than 10 mm in each case. Moreover, the “inhibition zone (IZ)” value in the test with Aspergillus flavus and with Aspergillus fumigatus was less than 10 mm in each case. Also, the MIC (in the test on Staphylococcus aureus; against Escherichia coli; in the test on Pseudomonas aeruginosa; in the test on Klebsiella pneumoniae; with Talaromyces marneffei; in test [1]) was 25 µg/mL (≈ 63.5 µM) each time. The MIC with Aspergillus flavus and with Aspergillus fumigatus was 25 µg/mL (≈ 63.5 µM) in each case.

For `Cc1ccc(OCc2ccccc2-c2nnc(-c3cccc4ncccc34)o2)cc1`, the “inhibition zone (IZ)” value (with Staphylococcus aureus; with Escherichia coli; with Pseudomonas aeruginosa; in the test on Klebsiella pneumoniae; with Talaromyces marneffei; in test [1]) was less than 10 mm each time. In addition, the “inhibition zone (IZ)” value in the test on Aspergillus flavus and in the test on Aspergillus fumigatus was less than 10 mm each time. For the same compound, the MIC (in the test on Staphylococcus aureus; in the test on Escherichia coli; in the test with Pseudomonas aeruginosa; in the test with Klebsiella pneumoniae; in the test on Talaromyces marneffei; in test [1]) was 25 µg/mL (≈ 63.5 µM) throughout. Moreover, the MIC in the test with Aspergillus flavus and with Aspergillus fumigatus was 25 µg/mL (≈ 63.5 µM) in each case.

For the compound `Clc1ccc(OCc2ccccc2-c2nnc(-c3cccc4ncccc34)o2)cc1`, the “inhibition zone (IZ)” value (in the test on Staphylococcus aureus; in the test with Escherichia coli; in the test on Pseudomonas aeruginosa; with Klebsiella pneumoniae; with Talaromyces marneffei; in test [1]) was less than 10 mm each time. Further, the “inhibition zone (IZ)” value with Aspergillus flavus and in the test with Aspergillus fumigatus was less than 10 mm throughout. In addition, the MIC (in the test on Staphylococcus aureus; against Escherichia coli; against Pseudomonas aeruginosa; in the test with Klebsiella pneumoniae; in the test on Talaromyces marneffei; in test [1]) was 25 µg/mL (≈ 60.4 µM) each time. Further, the MIC in the test with Aspergillus flavus and against Aspergillus fumigatus was 25 µg/mL (≈ 60.4 µM) throughout.

`Cc1ccccc1OCc1ccccc1-c1nnc(-c2cccc(Br)c2)o1`: the “inhibition zone (IZ)” value (in the test on Staphylococcus aureus; in the test on Escherichia coli; with Pseudomonas aeruginosa; with Klebsiella pneumoniae; in the test with Talaromyces marneffei; in test [1]) was less than 10 mm throughout. Also, the “inhibition zone (IZ)” value in the test with Aspergillus flavus and in the test on Aspergillus fumigatus was less than 10 mm throughout. Moreover, the MIC (against Staphylococcus aureus; against Escherichia coli; with Pseudomonas aeruginosa; with Klebsiella pneumoniae; in the test with Talaromyces marneffei; in test [1]) was 25 µg/mL (≈ 59.3 µM) throughout. In addition, the MIC with Aspergillus flavus and against Aspergillus fumigatus was 25 µg/mL (≈ 59.3 µM) each time.

As for `Cc1cccc(OCc2ccccc2-c2nnc(-c3cccc(Br)c3)o2)c1`, the “inhibition zone (IZ)” value (with Staphylococcus aureus; in the test on Escherichia coli; with Pseudomonas aeruginosa; with Klebsiella pneumoniae; with Talaromyces marneffei; in test [1]) was less than 10 mm each time. Also, the “inhibition zone (IZ)” value with Aspergillus flavus and in the test with Aspergillus fumigatus was less than 10 mm throughout. The MIC (with Staphylococcus aureus; against Escherichia coli; with Pseudomonas aeruginosa; in the test on Klebsiella pneumoniae; in the test on Talaromyces marneffei; in test [1]) was 25 µg/mL (≈ 59.3 µM) throughout. Also, the MIC in the test with Aspergillus flavus and with Aspergillus fumigatus was 25 µg/mL (≈ 59.3 µM) throughout.

On to `Cc1ccc(OCc2ccccc2-c2nnc(-c3cccc(Br)c3)o2)cc1`, for which the “inhibition zone (IZ)” value (in the test on Staphylococcus aureus; in the test with Escherichia coli; with Pseudomonas aeruginosa; in the test on Klebsiella pneumoniae; in the test with Talaromyces marneffei; in test [1]) was less than 10 mm in each case. Moreover, the “inhibition zone (IZ)” value in the test with Aspergillus flavus and with Aspergillus fumigatus was less than 10 mm in each case. For the same compound, the MIC (in the test on Staphylococcus aureus; against Escherichia coli; against Pseudomonas aeruginosa; in the test on Klebsiella pneumoniae; against Talaromyces marneffei; in test [1]) was 25 µg/mL (≈ 59.3 µM) each time. The MIC with Aspergillus flavus and against Aspergillus fumigatus was 25 µg/mL (≈ 59.3 µM) each time.

Take `Clc1ccc(OCc2ccccc2-c2nnc(-c3cccc(Br)c3)o2)cc1`: the “inhibition zone (IZ)” value (in the test with Staphylococcus aureus; in the test on Escherichia coli; in the test on Pseudomonas aeruginosa; with Klebsiella pneumoniae; in the test on Talaromyces marneffei; in test [1]) was less than 10 mm each time. Moreover, the “inhibition zone (IZ)” value in the test on Aspergillus flavus and in the test with Aspergillus fumigatus was less than 10 mm in each case. Moreover, the MIC (with Staphylococcus aureus; against Escherichia coli; against Pseudomonas aeruginosa; in the test with Klebsiella pneumoniae; with Talaromyces marneffei; in test [1]) was 25 µg/mL (≈ 56.6 µM) each time. Moreover, the MIC in the test with Aspergillus flavus and with Aspergillus fumigatus was 25 µg/mL (≈ 56.6 µM) each time.

In the case of `Cc1ccccc1OCc1ccccc1-c1nn(CN2CCOCC2)c(=S)o1`, the “inhibition zone (IZ)” value (with Staphylococcus aureus; in the test on Escherichia coli; in the test on Pseudomonas aeruginosa; with Klebsiella pneumoniae; in the test on Talaromyces marneffei; in test [1]) was 11 mm in each case. The “inhibition zone (IZ)” value with Aspergillus flavus and in the test on Aspergillus fumigatus was 11 mm throughout. Further, the MIC (against Staphylococcus aureus; against Escherichia coli; in the test with Pseudomonas aeruginosa; against Klebsiella pneumoniae; against Talaromyces marneffei; in test [1]) was 12.5 µg/mL (≈ 31.4 µM) in each case. The MIC in the test with Aspergillus flavus and against Aspergillus fumigatus was 12.5 µg/mL (≈ 31.4 µM) throughout.
